Columns and labels:
[1] = Toxicity measured in CEM cells in the absence of virus.; assay type: cell-based; conditions: human, CEM cells (CCRF-CEM); read-out: TC50 (the source's name)
[2] = test system: Human immunodeficiency virus 1; assay: Antiviral activity in HIV infected CEM cells as effective concentration at which 50% of the cells are protected from cytopathic effect.; assay type: functional, organism-based; conditions: Human immunodeficiency virus 1, CCRF-CEM
Summary of the method: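 HIV-IIIB-infected human lymphocyte-derived CEM cells. EC50 is the drug concentration at which 50% of cells are protected from HIV cytopathic effects. Testing was done at Southern Research Institute.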

[3] = biological target: Human immunodeficiency virus type 1 protease (Human immunodeficiency virus 1, UniProt Q72874); assay: HIV-1 protease inhibition.
Summary of the method: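 Affinity-purified HIV-1 protease (1.5 nM final) with 40 µM peptide substrate His-Lys-Ala-Arg-Val-Leu-(p-NO2-Phe)-Glu-Ala-Nle-Ser-NH2 and 1.0% DMSO. Buffer: 80 mM MES, 160 mM NaCl, 1.0 mM DTT, 1.0 mM EDTA, 0.1% PEG 8000, pH 6.2. Incubated 60 min at 37 °C, then quenched with TFA (2% final). Products separated by reverse-phase HPLC and read at 220 nm. Percent control derived from % conversion with vs without inhibitor; IC50 then determined.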

[4] = compound was evaluated for pharmacokinetic parameter, Tmax; assay type: ADME, organism-based; conditions: in vivo
Summary of the method: (§1)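 Species-dependent dosing. Mice: 25 mg/kg po in 20% 0.1 N NaOH/80% 0.5% methylcellulose; values from a pool of five mice; plasma levels by HPLC. Rats: 10 mg/kg po by capsule or pH 7.4-buffered solution; average of two animals. Dogs: 10 mg/kg in saline (sodium salt) or pH 10-buffered 0.1 NaOH (free acid).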

[5] = Compound was evaluated for pharmacokinetic parameter, Cmax in rat at 10 mg/kg po; conditions: in vivo
[6] = Compound was evaluated for pharmacokinetic parameter, half life period (T1/2); assay type: ADME, organism-based; conditions: in vivo
[7] = Compound was evaluated for pharmacokinetic parameter, area under curve (AUC); assay type: ADME; set-up: unit not given here
[8] = compound was evaluated for pharmacokinetic parameter, area under curve (AUC); assay type: ADME; summary of the method: as §1
[9] = Compound was evaluated for pharmacokinetic parameter, Tmax; assay type: ADME, organism-based; conditions: in vivo
[10] = compound was evaluated for pharmacokinetic parameter, half life period (T1/2); assay type: ADME, organism-based; conditions: in vivo; summary of the method: as §1
[11] = Compound was evaluated for pharmacokinetic parameter, Cmax; assay type: ADME, organism-based; conditions: in vivo
[12] = Bioavailability; assay type: ADME, organism-based; conditions: eutheria, in vivo
Summary of the method: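 Dogs dosed at 10 mg/kg. Vehicle was either the sodium salt in normal saline or the free acid in 0.1 NaOH buffered to pH 10, depending on compound.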

SMILES	CC50 [1] [nM]	EC50 [2] [nM]	IC50 [3] [nM]	further results
Cc1cc(SC2=C(O)OC(CCc3cncs3)(C(C)C)CC2=O)c(C(C)(C)C)cc1CO (stereo not drawn)	229000	1900	0.24	–
Cc1cc(SC2=C(O)OC(CCc3csc(C(C)C)n3)(C(C)C)CC2=O)c(C(C)(C)C)cc1CO (stereo not drawn)	91000	23000	1.6	–
Cc1cc(SC2=C(O)OC(CCc3ccc4[nH]ccc4c3)(C(C)C)CC2=O)c(C(C)(C)C)cc1CO (stereo not drawn)	46000	680	0.98	–
Cc1cc(SC2=C(O)OC(CCc3ccco3)(C(C)C)CC2=O)c(C(C)(C)C)cc1CO (stereo not drawn)	190000	750	0.78	–
Cc1cc(SC2=C(O)OC(CCc3cscn3)(C(C)C)CC2=O)c(C(C)(C)C)cc1CO (stereo not drawn)	141000	2800	1.3	–
Cc1cc(SC2=C(O)OC(CCc3c[nH]c4ccccc34)(C(C)C)CC2=O)c(C(C)(C)C)cc1CO (stereo not drawn)	46000	370	0.72	–
Cc1cc(SC2=C(O)OC(CCc3cnc(N)nc3)(C(C)C)CC2=O)c(C(C)(C)C)cc1CO (stereo not drawn)	> 200000	5700	–	–
Cc1cc(SC2=C(O)OC(CCc3scnc3C)(C(C)C)CC2=O)c(C(C)(C)C)cc1CO (stereo not drawn)	164000	370	–	Tmax [4]: 15 min; Cmax [5]: 0.77 µM
Cc1cc(SC2=C(O)O[C@@](CCc3ccsc3)(C(C)C)CC2=O)c(C(C)(C)C)cc1CO	95000	14000	11.5	–
Cc1cc(SC2=C(O)OC(CCc3ccsc3)(C(C)C)CC2=O)c(C(C)(C)C)cc1CO (stereo not drawn)	110000	300	0.17	half-life [6]: 210 min; AUC [7]: 221; AUC [8]: 21 µg/h/mL; Tmax [4]: 30 min; Tmax [9]: 30 min; half-life [10]: 564 min; Cmax [11]: 39.6 µM; Cmax [5]: 11.2 µM
Cc1cc(SC2=C(O)OC(CCc3ccc(CO)s3)(C(C)C)CC2=O)c(C(C)(C)C)cc1CO (stereo not drawn)	182000	2500	0.58	–
Cc1cc(SC2=C(O)OC(CCc3nccs3)(C(C)C)CC2=O)c(C(C)(C)C)cc1CO (stereo not drawn)	216000	700	0.57	half-life [6]: 198 min; AUC [7]: 132; AUC [8]: 10000 ng·h/mL; Tmax [4]: 15 min; Tmax [9]: 30 min; half-life [10]: 732 min; Cmax [11]: 33 µM; Cmax ([5]; read-out: Cmax): 2.7 µM
Cc1cc(SC2=C(O)OC(CCc3ncsc3C(C)C)(C(C)C)CC2=O)c(C(C)(C)C)cc1CO (stereo not drawn)	52000	10000	5.8	–
Cc1cc(SC2=C(O)OC(CCc3cccnc3)(C(C)C)CC2=O)c(C(C)(C)C)cc1CO (stereo not drawn)	–	–	0.94	Tmax [9]: 30 min
Cc1cc(SC2=C(O)OC(CCc3nc4ccccc4s3)(C(C)C)CC2=O)c(C(C)(C)C)cc1CO (stereo not drawn)	62000	1500	1.4	–
CC(=O)Nc1nc(CCC2(C(C)C)CC(=O)C(Sc3cc(C)c(CO)cc3C(C)(C)C)=C(O)O2)cs1 (stereo not drawn)	210000	23000	18	–
Cc1csc(CCC2(C(C)C)CC(=O)C(Sc3cc(C)c(CO)cc3C(C)(C)C)=C(O)O2)n1 (stereo not drawn)	171000	800	0.45	–
Cc1cc(SC2=C(O)OC(CCc3ccc(N)cc3)(C(C)C)CC2=O)c(C(C)(C)C)cc1CO (racemic)	> 100000	500	0.43	half-life [6]: 132 min; AUC [7]: 42; Tmax [9]: 30 min; Cmax [11]: 23 µM
Cc1cc(SC2=C(O)OC(CCc3cscc3C)(C(C)C)CC2=O)c(C(C)(C)C)cc1CO (stereo not drawn)	51000	260	0.41	–

SMILES	CC50 [1] [nM]	EC50 [2] [nM]	IC50 [3] [nM]	further results
Cc1cc(SC2=C(O)OC(CCc3c[nH]cn3)(C(C)C)CC2=O)c(C(C)(C)C)cc1CO (stereo not drawn)	200000	89000	70	–
Cc1cc(SC2=C(O)OC(CCc3cc[nH]n3)(C(C)C)CC2=O)c(C(C)(C)C)cc1CO (stereo not drawn)	320000	5600	0.28	–
Cc1cc(SC2=C(O)OC(CCc3csc(CO)c3)(C(C)C)CC2=O)c(C(C)(C)C)cc1CO (stereo not drawn)	210000	18000	0.19	–
Cc1cc(SC2=C(O)OC(CCc3ccsc3CO)(C(C)C)CC2=O)c(C(C)(C)C)cc1CO (stereo not drawn)	200000	920	14	–
Cc1cc(SC2=C(O)OC(CCc3ccoc3)(C(C)C)CC2=O)c(C(C)(C)C)cc1CO (stereo not drawn)	199000	1000	0.34	half-life [6]: 336 min; AUC [7]: 241; Tmax [9]: 30 min; Cmax [11]: 54.4 µM
Cc1nc(CCC2(C(C)C)CC(=O)C(Sc3cc(C)c(CO)cc3C(C)(C)C)=C(O)O2)cs1 (stereo not drawn)	210000	4500	13	–
Cc1cc(SC2=C(O)O[C@](CCc3ccc(N)cc3)(C(C)C)CC2=O)c(C(C)(C)C)cc1CO	210000	–	0.11	bioavailability [12]: 33%; half-life [6]: 132 min; AUC [7]: 82; Tmax [4]: 30 min; Tmax [9]: 30 min; half-life [10]: 222 min; Cmax [11]: 26.5 µM
Cc1cc(SC2=C(O)OC(CCc3nc(C(C)C)cs3)(C(C)C)CC2=O)c(C(C)(C)C)cc1CO (stereo not drawn)	84000	33000	14	–
O=c1cc(-c2ccccc2)oc(O)c1Sc1ccccc1	–	–	3000	–
Cc1cc(SC2=C(O)OC(CCc3ncsc3C)(C(C)C)CC2=O)c(C(C)(C)C)cc1CO (stereo not drawn)	208000	1800	1.3	–
Cc1cnc(CCC2(C(C)C)CC(=O)C(Sc3cc(C)c(CO)cc3C(C)(C)C)=C(O)O2)s1 (stereo not drawn)	210000	1900	19	–
Cc1cc(SC2=C(O)OC(CCc3csc(N)n3)(C(C)C)CC2=O)c(C(C)(C)C)cc1CO (stereo not drawn)	> 200000	3500	0.95	–
Cc1cc(SC2=C(O)OC(CCc3cncnc3)(C(C)C)CC2=O)c(C(C)(C)C)cc1CO (stereo not drawn)	> 200000	1200	17	–
Cc1cc(SC2=C(O)OC(CCc3cccs3)(C(C)C)CC2=O)c(C(C)(C)C)cc1CO (stereo not drawn)	81000	500	0.35	–
Cc1cc(SC2=C(O)OC(CCc3sccc3C)(C(C)C)CC2=O)c(C(C)(C)C)cc1CO (stereo not drawn)	80000	280	–	–
Cc1cc(SC2=C(O)OC(CCc3ccccn3)(C(C)C)CC2=O)c(C(C)(C)C)cc1CO (stereo not drawn)	249000	1500	1.2	–
Cc1cc(SC2=C(O)OC(CCC3CCCO3)(C(C)C)CC2=O)c(C(C)(C)C)cc1CO (stereo not drawn)	–	–	5	–
Cc1cc(SC2=C(O)OC(CCc3scnc3C(C)C)(C(C)C)CC2=O)c(C(C)(C)C)cc1CO (stereo not drawn)	102000	1200	0.8	–
Cc1cc(SC2=C(O)OC(CCc3ccncc3)(C(C)C)CC2=O)c(C(C)(C)C)cc1CO (stereo not drawn)	296000	1500	1.5	–

From ChEMBL document CHEMBL1134529, “4-Hydroxy-5,6-dihydropyrones as inhibitors of HIV protease: the effect of heterocyclic substituents at C-6 on antiviral potency and pharmacokinetic parameters” (J Med Chem, 2001)
